Test results from ChEMBL document CHEMBL1137650, “An OXA-66/OXA-51-like carbapenemase and possibly an efflux pump are associated with resistance to imipenem in Acinetobacter baumannii” (2007).
Converted amounts (≈) assume the structure as drawn.

What was measured:
Acinetobacter baumannii [1] = experiment: Antibacterial activity against imipenem-resistant Acinetobacter baumannii abh13 by broth dilution method; format: functional
How it was run: (§1)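 Clinical isolates were collected at three Taiwan hospitals (1993–2003) and grown in tryptic soy broth at 37°C for 18 h. MIC by broth dilution following CLSI recommendations.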

Acinetobacter baumannii [2] = experiment: Antibacterial activity against imipenem-resistant Acinetobacter baumannii ab1265 by broth dilution method; format: functional; how it was run: as §1
Acinetobacter baumannii [3] = experiment: Antibacterial activity against imipenem-resistant Acinetobacter baumannii abh36 by broth dilution method; format: functional; how it was run: as §1
Acinetobacter baumannii [4] = experiment: Antibacterial activity against imipenem-susceptible Acinetobacter baumannii ab4 by broth dilution method; format: functional; how it was run: as §1
Acinetobacter baumannii [5] = experiment: Antibacterial activity against imipenem-susceptible Acinetobacter baumannii ab20 by broth dilution method; format: functional; how it was run: as §1
Acinetobacter baumannii [6] = experiment: Antibacterial activity against imipenem-resistant Acinetobacter baumannii abh29 by broth dilution method; format: functional; how it was run: as §1
Acinetobacter baumannii [7] = experiment: Antibacterial activity against imipenem-susceptible Acinetobacter baumannii ab1254 by broth dilution method; format: functional; how it was run: as §1
Acinetobacter baumannii [8] = experiment: Antibacterial activity against imipenem-susceptible Acinetobacter baumannii ab8 by broth dilution method; format: functional; how it was run: as §1
Acinetobacter baumannii [9] = experiment: Antibacterial activity against imipenem-resistant Acinetobacter baumannii abh26 by broth dilution method; format: functional; how it was run: as §1
Acinetobacter baumannii [10] = experiment: Antibacterial activity against imipenem-resistant Acinetobacter baumannii abh9 by broth dilution method; format: functional; how it was run: as §1
Acinetobacter baumannii [11] = experiment: Antibacterial activity against imipenem-susceptible Acinetobacter baumannii ab3 by broth dilution method; format: functional; how it was run: as §1
Acinetobacter baumannii [12] = experiment: Antibacterial activity against imipenem-resistant Acinetobacter baumannii abh14 by broth dilution method; format: functional; how it was run: as §1
Acinetobacter baumannii [13] = experiment: Antibacterial activity against imipenem-resistant Acinetobacter baumannii abh17 by broth dilution method; format: functional; how it was run: as §1
Acinetobacter baumannii [14] = experiment: Antibacterial activity against imipenem-resistant Acinetobacter baumannii abh20 by broth dilution method; format: functional; how it was run: as §1
Acinetobacter baumannii [15] = experiment: Antibacterial activity against imipenem-susceptible Acinetobacter baumannii ab12 by broth dilution method; format: functional; how it was run: as §1
Acinetobacter baumannii [16] = experiment: Antibacterial activity against imipenem-resistant Acinetobacter baumannii abh18 by broth dilution method; format: functional; how it was run: as §1
Acinetobacter baumannii [17] = experiment: Antibacterial activity against imipenem-intermediate Acinetobacter baumannii ab1297 by broth dilution method; format: functional
How it was run: (§2)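 Clinical A. baumannii isolates collected at three Taiwanese hospitals, routinely grown in tryptic soy broth at 37°C for 18 h. MICs (μg ml⁻¹) were determined by broth dilution following CLSI recommendations, or by Etest strips following the manufacturer's instructions.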

Acinetobacter baumannii [18] = experiment: Antibacterial activity against imipenem-susceptible Acinetobacter baumannii ab1308 by broth dilution method; format: functional; how it was run: as §2
Acinetobacter baumannii [19] = experiment: Antibacterial activity against imipenem-resistant Acinetobacter baumannii abh11 by broth dilution method; format: functional; how it was run: as §1
Acinetobacter baumannii [20] = experiment: Antibacterial activity against imipenem-resistant Acinetobacter baumannii abh39 by broth dilution method; format: functional; how it was run: as §1
Acinetobacter baumannii [21] = experiment: Antibacterial activity against imipenem-resistant Acinetobacter baumannii ab1266 by broth dilution method; format: functional; how it was run: as §1
Acinetobacter baumannii [22] = experiment: Antibacterial activity against imipenem-susceptible Acinetobacter baumannii ab1316 by broth dilution method; format: functional; how it was run: as §2
Acinetobacter baumannii [23] = experiment: Antibacterial activity against imipenem-susceptible Acinetobacter baumannii ATCC 19606 by broth dilution method; format: functional; details: ATCC 19606 = CIP 70.34 = JCM 6841
Acinetobacter baumannii [24] = experiment: Antibacterial activity against imipenem-resistant Acinetobacter baumannii abh37 by broth dilution method; format: functional; how it was run: as §1
Acinetobacter baumannii [25] = experiment: Antibacterial activity against imipenem-resistant Acinetobacter baumannii ISAB ab8(r) by broth dilution method; format: functional
Acinetobacter baumannii [26] = experiment: Ratio of MIC for Acinetobacter baumannii ISAB ab8(r) to MIC for Acinetobacter baumannii ISAB ab8(r) in presence of […] ug/ml efflux pump inhibitor carbonyl cyanide m-chlorophenyl-hydrazone; format: functional
Escherichia coli [27] = experiment: Antibacterial activity against Escherichia coli TOP10 expressing imipenem-resistant Acinetobacter baumannii ab1266 blaoxa-66 gene by Etest; format: functional
How it was run: (§3)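 E. coli TOP10 carrying empty pBAD/Myc-His or pBAD/Myc-His with blaOXA-66 cloned from the named strain, grown at 37°C in LB with 50 μg/ml ampicillin to OD600 0.5. Plated on Mueller-Hinton agar with 50 μg/ml ampicillin and 0.002% arabinose for induction. Imipenem MIC read by Etest.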

Escherichia coli [28] = experiment: Antibacterial activity against Escherichia coli TOP10 by Etest; format: functional; how it was run: as §3
Acinetobacter baumannii [29] = experiment: Ratio of MIC for Acinetobacter baumannii ISAB ab8(r) to MIC for Acinetobacter baumannii ISAB ab1254(r) in presence of […] ug/ml efflux pump inhibitor carbonyl cyanide m-chlorophenyl-hydrazone; format: functional
Acinetobacter baumannii [30] = experiment: Antibacterial activity against imipenem-resistant Acinetobacter baumannii ISAB ab1254(r) by broth dilution method in presence of 24 ug/ml efflux pump inhibitor carbonyl cyanide m-chlorophenyl-hydrazone; format: functional
Acinetobacter baumannii [31] = experiment: microbe, parasite or virus in culture; details: ISAB ab8(r)
Escherichia coli [32] = experiment: Antibacterial activity against Escherichia coli TOP10 expressing imipenem-susceptible Acinetobacter baumannii ab1254 blaoxa-66 gene by Etest; format: functional; how it was run: as §3
Acinetobacter baumannii [33] = experiment: Antibacterial activity against imipenem-resistant Acinetobacter baumannii ISAB ab1254(r) by broth dilution method; format: functional
Acinetobacter baumannii [34] = experiment: Antibacterial activity against imipenem-resistant Acinetobacter baumannii ISAB ab8(r) by broth dilution method in presence of 2 ug/ml efflux pump inhibitor carbonyl cyanide m-chlorophenyl-hydrazone; format: functional
Acinetobacter baumannii [35] = experiment: Ratio of MIC for Acinetobacter baumannii ISAB ab8(r) to MIC for Acinetobacter baumannii ISAB ab8(r) in presence of 2 ug/ml efflux pump inhibitor carbonyl cyanide m-chlorophenyl-hydrazone; format: functional
Acinetobacter baumannii [36] = experiment: Ratio of MIC for Acinetobacter baumannii ISAB ab1254(r) to MIC for Acinetobacter baumannii ISAB […] in presence of 2 ug/ml efflux pump inhibitor carbonyl cyanide m-chlorophenyl-hydrazone; format: functional
Acinetobacter baumannii [37] = experiment: Antibacterial activity against imipenem-resistant Acinetobacter baumannii ISAB ab1254(r) by broth dilution method in presence of 2 ug/ml efflux pump inhibitor carbonyl cyanide m-chlorophenyl-hydrazone; format: functional

Row | Molecule | MIC (Acinetobacter baumannii [1]) [µg/mL] | MIC (Acinetobacter baumannii [2]) [µg/mL] | MIC (Acinetobacter baumannii [3]) [µg/mL] | MIC (Acinetobacter baumannii [4]) [µg/mL] | MIC (Acinetobacter baumannii [5]) [µg/mL] | MIC (Acinetobacter baumannii [6]) [µg/mL] | MIC (Acinetobacter baumannii [7]) [µg/mL] | MIC (Acinetobacter baumannii [8]) [µg/mL] | MIC (Acinetobacter baumannii [9]) [µg/mL] | MIC (Acinetobacter baumannii [10]) [µg/mL] | MIC (Acinetobacter baumannii [11]) [µg/mL] | MIC (Acinetobacter baumannii [12]) [µg/mL] | MIC (Acinetobacter baumannii [13]) [µg/mL] | MIC (Acinetobacter baumannii [14]) [µg/mL] | MIC (Acinetobacter baumannii [15]) [µg/mL] | MIC (Acinetobacter baumannii [16]) [µg/mL] | MIC (Acinetobacter baumannii [17]) [µg/mL] | MIC (Acinetobacter baumannii [18]) [µg/mL] | MIC (Acinetobacter baumannii [19]) [µg/mL] | MIC (Acinetobacter baumannii [20]) [µg/mL] | further results
1 | O=C(O)c1cn(C2CC2)c2cc(N3CCNCC3)c(F)cc2c1=O [CIPROFLOXACIN] | > 32 | > 32 | > 32 | 0.25 (≈ 0.754 µM) | 3 (≈ 9.05 µM) | > 32 | > 32 | 0.38 (≈ 1.15 µM) | > 32 | > 32 | 0.125 (≈ 0.377 µM) | > 32 | > 32 | > 32 | 0.25 (≈ 0.754 µM) | > 32 | > 32 | > 32 | > 32 | > 32 | MIC (Acinetobacter baumannii [21]): > 32 µg/mL; MIC (Acinetobacter baumannii [22]): > 32 µg/mL; MIC (Acinetobacter baumannii [23]): 0.75 µg/mL (≈ 2.26 µM); MIC (Acinetobacter baumannii [24]): > 32 µg/mL
2 | C[C@@H](O)[C@H]1C(=O)N2C(C(=O)O)=C(SCCNC=N)C[C@H]12 [IMIPENEM ANHYDROUS] | 32 (≈ 107 µM) | > 32 | 32 (≈ 107 µM) | 1 (≈ 3.34 µM) | 1.5 (≈ 5.01 µM) | 32 (≈ 107 µM) | 3 (≈ 10 µM) | 1 (≈ 3.34 µM) | 32 (≈ 107 µM) | 32 (≈ 107 µM) | 1 (≈ 3.34 µM) | 32 (≈ 107 µM) | 32 (≈ 107 µM) | 32 (≈ 107 µM) | 1 (≈ 3.34 µM) | 32 (≈ 107 µM) | 8 (≈ 26.7 µM) | 2 (≈ 6.68 µM) | 32 (≈ 107 µM) | 32 (≈ 107 µM) | MIC (Acinetobacter baumannii [25]): 256 µg/mL (≈ 855 µM); fold change (FC) (Acinetobacter baumannii [26]): 4; MIC (Escherichia coli [27]): 1.5 µg/mL (≈ 5.01 µM); MIC (Escherichia coli [28]): 0.19 µg/mL (≈ 0.635 µM); fold change (FC) (Acinetobacter baumannii [29]): 8; MIC (Acinetobacter baumannii [30]): 16 µg/mL; MIC (Acinetobacter baumannii [31]): 64 µg/mL (≈ 214 µM); MIC (Acinetobacter baumannii [21]): > 32 µg/mL; MIC (Acinetobacter baumannii [22]): 3 µg/mL (≈ 10 µM); MIC (Acinetobacter baumannii [23]): 0.38 µg/mL (≈ 1.27 µM); MIC (Acinetobacter baumannii [24]): 32 µg/mL (≈ 107 µM); MIC (Escherichia coli [32]): 0.75 µg/mL (≈ 2.51 µM); MIC (Acinetobacter baumannii [33]): 128 µg/mL (≈ 428 µM)
3 | C[C@@H](O)[C@H]1C(=O)N2C(C(=O)O)=C(S[C@@H]3CN[C@H](C(=O)N(C)C)C3)[C@H](C)[C@H]12 [MEROPENEM] | > 32 | > 32 | > 32 | 0.5 (≈ 1.3 µM) | 0.75 (≈ 1.96 µM) | > 32 | 0.75 (≈ 1.96 µM) | 0.5 (≈ 1.3 µM) | 32 (≈ 83.4 µM) | > 32 | 0.38 (≈ 0.991 µM) | > 32 | 16 (≈ 41.7 µM) | 32 (≈ 83.4 µM) | 0.5 (≈ 1.3 µM) | 32 (≈ 83.4 µM) | 32 (≈ 83.4 µM) | 0.75 (≈ 1.96 µM) | > 32 | 32 (≈ 83.4 µM) | MIC (Acinetobacter baumannii [34]): 4 µg/mL; fold change (FC) (Acinetobacter baumannii [35]): 2; MIC (Acinetobacter baumannii [25]): 8 µg/mL (≈ 20.9 µM); fold change (FC) (Acinetobacter baumannii [36]): 2; MIC (Acinetobacter baumannii [37]): 3 µg/mL; MIC (Acinetobacter baumannii [21]): > 32 µg/mL; MIC (Acinetobacter baumannii [22]): 1.5 µg/mL (≈ 3.91 µM); MIC (Acinetobacter baumannii [24]): 32 µg/mL (≈ 83.4 µM); MIC (Acinetobacter baumannii [33]): 6 µg/mL (≈ 15.6 µM)
4 | CCN1CCN(C(=O)N[C@@H](C(=O)N[C@@H]2C(=O)N3[C@@H]2SC(C)(C)[C@@H]3C(=O)O)c2ccccc2)C(=O)C1=O [PIPERACILLIN] | > 256 | > 256 | > 256 | > 256 | > 256 | > 256 | > 256 | > 256 | > 256 | > 256 | > 256 | > 256 | > 256 | > 256 | > 256 | > 256 | > 256 | > 256 | > 256 | > 256 | MIC (Acinetobacter baumannii [21]): > 256 µg/mL; MIC (Acinetobacter baumannii [22]): > 256 µg/mL; MIC (Acinetobacter baumannii [24]): > 256 µg/mL
5 | GENTAMICIN | > 256 | > 256 | > 256 | 256 | > 256 | > 256 | > 256 | > 256 | > 256 | > 256 | 256 | > 256 | > 256 | > 256 | > 256 | > 256 | > 256 | > 256 | > 256 | > 256 | MIC (Acinetobacter baumannii [21]): > 256 µg/mL; MIC (Acinetobacter baumannii [22]): > 256 µg/mL; MIC (Acinetobacter baumannii [24]): > 256 µg/mL
